The text below walks through data of ChEMBL document CHEMBL4118164, “Discovery of (E)-1-amino-4-phenylbut-3-en-2-ol derivatives as novel neuraminidase inhibitors” (Bioorg Med Chem Lett, 2018).

Neuraminidase, sequence (B4URF0 whole entry): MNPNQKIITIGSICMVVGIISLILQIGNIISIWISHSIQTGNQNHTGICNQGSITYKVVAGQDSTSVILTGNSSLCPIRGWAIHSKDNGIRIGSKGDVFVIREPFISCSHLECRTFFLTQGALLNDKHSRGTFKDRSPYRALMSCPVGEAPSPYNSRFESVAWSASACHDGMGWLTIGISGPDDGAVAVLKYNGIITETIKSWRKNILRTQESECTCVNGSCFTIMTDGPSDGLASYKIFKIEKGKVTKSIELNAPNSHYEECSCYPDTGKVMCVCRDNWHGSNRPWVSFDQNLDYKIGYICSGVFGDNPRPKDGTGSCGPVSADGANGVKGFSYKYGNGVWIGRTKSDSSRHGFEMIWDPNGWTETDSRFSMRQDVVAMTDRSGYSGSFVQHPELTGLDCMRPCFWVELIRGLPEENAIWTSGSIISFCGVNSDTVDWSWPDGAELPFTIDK

The target in this experiment is Neuraminidase (Influenza A virus, UniProt B4URF0). Nature of the experiment: Inhibition of Influenza A H1N1 virus neuraminidase activity preincubated for 2 mins followed by MUNANA substrate addition measured after 30 mins by […]. The essentials:
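Test compounds were dissolved in DMSO as stock solutions and diluted with assay buffer to four concentrations, spaced tenfold apart. Neuraminidase inhibition was measured with a commercial neuraminidase-inhibitor screening kit using a fluorescent read-out. IC50 values are means of three or more experiments.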
What is called IC50 is the point on the concentration scale where inhibition reaches its midpoint. Lower therefore signals greater potency. The compound `NCC(O)c1ccccc1` (stereo unspecified) came in with an IC50 of 870 µM.

Compound `NCC(O)/C=C/c1ccccc1` (stereo unspecified) [listing 1 of 2 here] gave a 50% inhibitory concentration (IC50) of 214 µM.

In turn, `CC(C)(C)OC(=O)/N=C(\NCC(O)/C=C/c1ccccc1)NC(=O)OC(C)(C)C` (stereo unspecified) displayed an IC50 of 103 µM.

In turn, `NCC(O)c1ccsc1` (stereo unspecified) gave an IC50 of 8900 µM.

As to `O=S(=O)(NCC(O)/C=C/c1ccccc1)c1ccccc1` (stereo unspecified), the IC50 came out at 7.6 µM.

Compound `COc1cccc(S(=O)(=O)NCC(O)/C=C/c2ccccc2)c1` (stereo unspecified) showed an IC50 of 7.2 µM.

Regarding `Cc1ccc(CN(Cc2ccc(C)cc2)CC(O)/C=C/c2ccccc2)cc1` (stereo unspecified), the IC50 is 50.7 µM.

Turning to `COc1ccccc1S(=O)(=O)NCC(O)/C=C/c1ccccc1` (stereo unspecified), the IC50 is 8 µM.

`COc1ccc(S(=O)(=O)NCC(O)/C=C/c2ccccc2)cc1` (stereo unspecified) displayed a concentration for half-maximal inhibition (IC50) of 6.4 µM.

The compound `COc1ccccc1C(O)CN` (stereo unspecified) yielded an IC50 of 5200 µM.

`OC(/C=C/c1ccccc1)CN(Cc1ccccc1)Cc1ccccc1` (stereo unspecified) gave an IC50 of 41.5 µM.

Consider `COC(=O)c1ccc(C(=O)NCC(/C=C/c2ccccc2)OC(=O)c2ccc(C(=O)OC)cc2)cc1` (stereo unspecified), for which it took 40.5 µM to reach half-maximal inhibition (IC50).

In turn, `COc1cccc(C(O)CN)c1` (stereo unspecified) registered an IC50 of 6100 µM.

In the case of `O=S(=O)(NCC(O)/C=C/c1ccccc1)c1ccc(OCc2ccccc2)cc1` (stereo unspecified), the IC50 turned out to be 11.1 µM.

For the compound `N#Cc1ccc(CN(Cc2ccc(C#N)cc2)CC(O)/C=C/c2ccccc2)cc1` (stereo unspecified), the IC50 is 49.8 µM.

Take `COC(=O)c1ccc(S(=O)(=O)NCC(O)/C=C/c2ccccc2)cc1` (stereo unspecified): the IC50 is 13.3 µM.

The compound `NCC(O)/C=C/c1ccccc1` (stereo unspecified) [listing 2 of 2 here] yielded an IC50 of 207 µM. This IC50 is about 16-fold higher than that of the compound before.

`N#Cc1ccc(S(=O)(=O)NCC(O)/C=C/c2ccccc2)cc1` (stereo unspecified) showed a 50% inhibitory concentration (IC50) of 11.4 µM. Against the preceding compound, the IC50 is about 18-fold lower.

As for `O=S(=O)(NCC(O)/C=C/c1ccccc1)c1ccc(Br)cc1` (stereo unspecified), the IC50 amounted to 9.4 µM.

For the compound `Cc1ccc(C(=O)NCC(/C=C/c2ccccc2)OC(=O)c2ccc(C)cc2)cc1` (stereo unspecified), half-maximal inhibition (IC50) was put at 61.5 µM. This IC50 is about 6.5-fold higher than that of the compound before.

With `Cc1ccc(S(=O)(=O)NCC(O)/C=C/c2ccccc2)cc1` (stereo unspecified), the IC50 came out at 7.6 µM.

Compound `N#Cc1ccc(C(=O)NCC(/C=C/c2ccccc2)OC(=O)c2ccc(C#N)cc2)cc1` (stereo unspecified) had an IC50 of 33 µM. This IC50 is about 4.3-fold higher than that of the compound before.

`CC(C)(C)OC(=O)NCC(O)/C=C/c1ccccc1` (stereo unspecified) showed an IC50 of 106 µM.

For the compound `O=S(=O)(NCC(O)/C=C/c1ccccc1)c1ccc(F)cc1` (stereo unspecified), the IC50 turned out to be 7.9 µM. This IC50 is about 13-fold lower than that of the compound before.

Compound `O=S(=O)(NCC(O)/C=C/c1ccccc1)c1ccc(Cl)cc1` (stereo unspecified) came in with an IC50 of 9.2 µM. The IC50 values of the last two compounds are within 1.5-fold of each other.

For `OC(/C=C/c1ccccc1)CN(Cc1ccc(C(F)(F)F)cc1)Cc1ccc(C(F)(F)F)cc1` (stereo unspecified), it took 32.8 µM to reach half-maximal inhibition (IC50).
